Drawing on ChEMBL document CHEMBL3872215, “Optimization and biological evaluation of aminopyrimidine-based IκB kinase β inhibitors with potent anti-inflammatory effects” (Eur J Med Chem, 2016), this text covers inhibition, IC50 and logD for 29 compounds.

Active and inactive are the calls of the source. No cut-off for these calls is given here.

Series [1] concerns RAW264.7. Put plainly: Antiinflammatory activity against mouse RAW264.7 cells assessed as inhibition of LPS induced nitrite accumulation at 1 to 5 uM preincubated for 6 hrs followed by LPS challenge measured after 18 hrs by Griess reagent based assay. The class given is functional, cell-based. Summed up: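 Cells seeded at 1 × 10^5 cells/ml and grown 24 h, then pretreated 6 h with compound at 1, 2 or 5 µM. LPS 100 ng/ml added for a further 18 h. NO production read as nitrite in the culture medium and compared with the negative control.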

Series [2] concerns the target T1, Inhibitor of nuclear factor kappa-B kinase subunit beta (Homo sapiens, UniProt O14920).
T1 sequence (O14920 whole entry): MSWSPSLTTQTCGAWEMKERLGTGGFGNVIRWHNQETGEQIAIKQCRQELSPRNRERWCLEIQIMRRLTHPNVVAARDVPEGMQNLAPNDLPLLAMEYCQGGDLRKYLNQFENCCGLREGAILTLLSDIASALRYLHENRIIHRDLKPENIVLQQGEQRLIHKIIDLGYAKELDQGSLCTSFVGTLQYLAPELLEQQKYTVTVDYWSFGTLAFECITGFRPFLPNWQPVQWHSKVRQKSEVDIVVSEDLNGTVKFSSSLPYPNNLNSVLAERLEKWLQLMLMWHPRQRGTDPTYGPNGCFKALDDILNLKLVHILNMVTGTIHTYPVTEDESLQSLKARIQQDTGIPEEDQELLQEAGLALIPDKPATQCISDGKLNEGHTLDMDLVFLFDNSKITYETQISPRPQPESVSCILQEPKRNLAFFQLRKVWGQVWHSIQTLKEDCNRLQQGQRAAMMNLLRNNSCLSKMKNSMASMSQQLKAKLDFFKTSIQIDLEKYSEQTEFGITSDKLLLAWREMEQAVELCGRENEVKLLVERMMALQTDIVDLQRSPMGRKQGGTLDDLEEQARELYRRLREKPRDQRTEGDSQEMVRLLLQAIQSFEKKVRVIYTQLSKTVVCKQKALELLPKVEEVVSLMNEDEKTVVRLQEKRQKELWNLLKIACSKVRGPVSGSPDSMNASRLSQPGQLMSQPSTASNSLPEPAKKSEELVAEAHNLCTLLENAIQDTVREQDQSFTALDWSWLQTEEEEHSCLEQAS
As to the kind of experiment: Inhibition of IKKbeta (unknown origin).

A short description of series [3]: Lipophilicity, logD of the compound at pH 7.4. To be noted: buffer. The class given is physicochemical.
The target in series [4] is T2, Inhibitor of nuclear factor kappa-B kinase subunit beta (Mus musculus) (UniProt O88351).
T2 sequence (whole entry): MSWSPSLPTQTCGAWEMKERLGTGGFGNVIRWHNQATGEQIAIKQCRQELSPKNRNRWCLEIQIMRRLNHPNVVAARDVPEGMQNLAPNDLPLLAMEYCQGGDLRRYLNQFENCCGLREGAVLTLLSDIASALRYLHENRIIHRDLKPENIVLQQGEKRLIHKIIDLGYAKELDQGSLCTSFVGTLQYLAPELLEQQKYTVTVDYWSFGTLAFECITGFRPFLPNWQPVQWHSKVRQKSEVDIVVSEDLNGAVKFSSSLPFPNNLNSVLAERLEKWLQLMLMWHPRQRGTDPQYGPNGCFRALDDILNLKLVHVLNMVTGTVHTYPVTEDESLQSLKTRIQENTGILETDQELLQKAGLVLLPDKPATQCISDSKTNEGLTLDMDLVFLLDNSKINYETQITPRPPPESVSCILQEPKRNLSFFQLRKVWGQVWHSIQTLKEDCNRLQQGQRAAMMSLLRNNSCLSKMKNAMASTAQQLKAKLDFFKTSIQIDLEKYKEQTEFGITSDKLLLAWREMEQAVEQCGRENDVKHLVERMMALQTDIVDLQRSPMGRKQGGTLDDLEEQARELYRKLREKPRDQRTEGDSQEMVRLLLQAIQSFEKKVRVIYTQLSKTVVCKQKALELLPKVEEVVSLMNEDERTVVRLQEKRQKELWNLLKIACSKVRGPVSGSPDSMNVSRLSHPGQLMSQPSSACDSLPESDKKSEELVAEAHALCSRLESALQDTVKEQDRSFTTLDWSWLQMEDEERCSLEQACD
Put plainly: Inhibition of LPS induced IKKbeta-mediated NF-kappa-B p65 nuclear translocation in mouse RAW264.7 cells at 5 uM preincubated for 6 hrs followed by LPS challenge measured after 30 mins by DAPI staining based confocal laser scanning microscopic method. Type of series: cell-based. Summed up: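 Pretreatment 6 h with 5 µM compound, then LPS 100 ng/ml for 30 min. Cells fixed in acetone:methanol 1:1 for 10 min, blocked 1 h at room temperature, and incubated overnight at 4 °C with p-NF-κB antibody (1:50). RITC secondary (1:100) applied 1 h, nuclei stained with DAPI, and slides imaged by confocal laser scanning microscopy.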

Series [5] relates to RAW264.7. Put plainly: Antiinflammatory activity against mouse RAW264.7 cells assessed as inhibition of LPS induced IL-6 production preincubated for 6 hrs followed by LPS challenge measured after 18 hrs by ELISA method. The class given is functional, cell-based. Summed up:
(§1)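 Cells plated at 4 × 10^5 per well and left to attach overnight, then pretreated 6 h with compound (1, 2 and 5 µM) before LPS 100 ng/ml for 18 h. IL-6 and TNF-α measured in cell-free supernatants with a mouse ELISA kit, following the kit instructions.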

Series [6] concerns RAW264.7. As to the kind of experiment: Antiinflammatory activity against mouse RAW264.7 cells assessed as inhibition of LPS induced TIMP-1 production at 5 uM preincubated for 6 hrs followed by LPS challenge measured after 18 hrs. Type of series: functional, cell-based. Summed up:
(§2)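 Cells cultured in DMEM with 10% FBS and 1% penicillin/streptomycin, pretreated 6 h with compound at 5 µM, then LPS 100 ng/ml for 18 h. Lysates mixed with antibody cocktail and incubated overnight on a blocked mouse cytokine array membrane, then streptavidin-HRP with chemiluminescent detection. Relative protein expression taken from densitometry of scanned images.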

Series [7] has as its system RAW264.7. As to the kind of experiment: Antiinflammatory activity against mouse RAW264.7 cells assessed as inhibition of LPS induced nitric oxide synthase synthesis preincubated for 6 hrs followed by LPS challenge by western blot method. The class given is functional, cell-based. (In general: In western blotting, separated proteins are transferred to a membrane and probed.)

In series [8] the test system is RAW264.7. As to the kind of experiment: Antiinflammatory activity against mouse RAW264.7 cells assessed as inhibition of LPS induced IL-1alpha production at 5 uM preincubated for 6 hrs followed by LPS challenge measured after 18 hrs. The class given is functional, cell-based. Summed up:
as §2

Series [9] deals with T2, Inhibitor of nuclear factor kappa-B kinase subunit beta (Mus musculus). As to the kind of experiment: Inhibition of LPS-induced IKKbeta phosphorylation in mouse RAW264.7 cells preincubated for 6 hrs followed by LPS challenge measured after 30 mins by Western blot method.
For series [10], the system named is RAW264.7. As to the kind of experiment: Antiinflammatory activity against mouse RAW264.7 cells assessed as inhibition of LPS induced I-TAC production at 5 uM preincubated for 6 hrs followed by LPS challenge measured after 18 hrs. Type of series: functional, cell-based. The gist of the method: as §2
Series [11] concerns the target T2, Inhibitor of nuclear factor kappa-B kinase subunit beta (Mus musculus). Put plainly: Inhibition of LPS-induced IKKbeta-mediated NF-kappa-B p65 phosphorylation in mouse RAW264.7 cells preincubated for 6 hrs followed by LPS challenge measured after 30 mins by ELISA method. The class given is cell-based. The gist of the method:
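Cells exposed 6 h to compound at 1, 2 and 5 µM, then LPS 100 ng/ml for 30 min. Cytoplasmic phospho-NF-κB p65 measured with an ELISA kit, following the kit instructions.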
(In an ELISA, binding on a coated surface is turned into a signal by an enzyme label.)

For series [12] the target is unchanged. Put plainly: Inhibition of LPS-induced IKKbeta-mediated IkappaB-alpha phosphorylation in mouse RAW264.7 cells preincubated for 6 hrs followed by LPS challenge measured after 30 mins by Western blot method.
Series [13] relates to RAW264.7. Put plainly: Antiinflammatory activity against mouse RAW264.7 cells assessed as inhibition of LPS induced SiCAM-1 production at 5 uM preincubated for 6 hrs followed by LPS challenge measured after 18 hrs. The class given is functional, cell-based. The gist of the method:
as §2

For series [14], the system named is RAW264.7. As to the kind of experiment: Antiinflammatory activity against mouse RAW264.7 cells assessed as inhibition of LPS induced TNF-alpha production preincubated for 6 hrs followed by LPS challenge measured after 18 hrs by ELISA method. The class given is functional, cell-based. Summed up:
as §1

For `CN(C)CCOc1ccc(-c2ccnc(Nc3ccc(S(N)(=O)=O)cc3)n2)cc1`, the inhibition entry in the series with RAW264.7 [1] is “Active”. In [2], this compound displayed an IC50 of 79 nM.
With `NS(=O)(=O)c1ccc(Nc2nccc(-c3ccc(Oc4ccccc4)cc3)n2)cc1`, in series [2], inhibition was half-maximal at 1520 nM (IC50). This counts as single-digit micromolar.
Still for that read-out and setting: under `NS(=O)(=O)c1ccc(Nc2nccc(-c3ccc(Oc4ccccc4[N+](=O)[O-])cc3)n2)cc1` stands 34 nM.
With `Nc1ccccc1Oc1ccc(-c2ccnc(Nc3ccc(S(N)(=O)=O)cc3)n2)cc1`, the logD in series [3] was 3.29. For the same compound, the IC50 in series [2] worked out at 97 nM.
Regarding `Nc1ccc(-c2ccnc(Nc3ccc(S(N)(=O)=O)cc3)n2)cc1`, the inhibition entry (in [4]; in the series on RAW264.7 [1]; with RAW264.7 [6]; in the series with RAW264.7 [8]; with RAW264.7 [10]; in the series on RAW264.7 [13]) was “Active” each time. Besides, the inhibition entry (in the series on RAW264.7 [5]; with RAW264.7 [7]; in series [9]; in series [11]; in [12]; with RAW264.7 [14]) was “Dose-dependent effect” throughout. The compound further had an IC50 in series [2] of 41 nM.
For `CN(C)c1ccc(Nc2nccc(-c3ccc(Oc4ccccc4N)cc3)n2)cc1`, in [2], the IC50 came to 28700 nM. In other words, the double-digit micromolar range.
Still for that read-out and setting: under `CS(=O)(=O)c1ccc(Nc2nccc(-c3ccc(Oc4ccccc4N)cc3)n2)cc1` stands 2700 nM; under `Nc1ccccc1Oc1ccc(-c2ccnc(Nc3ccc4ncsc4c3)n2)cc1`, 4600 nM.
For the compound `COC(=O)Nc1ccc(Nc2nccc(-c3ccc(Oc4ccccc4[N+](=O)[O-])cc3)n2)cc1`, the half-inhibitory concentration (IC50) in [2] is over 20000 nM.
Same read-out and setting: to `N#Cc1ccc(-c2ccnc(Nc3ccc(S(=O)(=O)NCCO)cc3)n2)cc1` belongs 111 nM; to `CS(=O)(=O)Nc1ccc(Nc2nccc(-c3ccc(Oc4ccccc4[N+](=O)[O-])cc3)n2)cc1`, 320 nM; to `Cc1ccc(Nc2nccc(-c3ccc(Oc4ccccc4N)cc3)n2)cc1`, over 50000 nM.
`CNS(=O)(=O)c1ccc(Nc2nccc(-c3ccc(Oc4ccccc4[N+](=O)[O-])cc3)n2)cc1` displayed an IC50 in [2] of 1100 nM. This lies in the single-digit micromolar range.
Still for that read-out and setting: to `Nc1ccccc1Oc1ccc(-c2ccnc(Nc3ccccc3)n2)cc1` belongs 11800 nM.
With `NCCOc1ccc(-c2ccnc(Nc3ccc(S(N)(=O)=O)cc3)n2)cc1`, in series [3], the logD was 1.39. In addition, the inhibition result with RAW264.7 [1] was “Active”. The same compound gave an IC50 in [2] of 65 nM.
Take `COc1ccc(Nc2nccc(-c3ccc(Oc4ccccc4N)cc3)n2)cc1`: in series [2], it took 12000 nM to reach half-maximal inhibition (IC50).
On the same count and under the same terms, under `Nc1ccccc1Oc1ccc(-c2ccnc(Nc3ccc(S(=O)(=O)Nc4nccs4)cc3)n2)cc1` stands 1100 nM.
The compound `Nc1ccccc1Oc1ccc(-c2ccnc(Nc3ccc(Cl)cc3)n2)cc1` came in with an IC50 in [2] of 34100 nM. Compared with the last compound, the IC50 is about 31-fold higher.
Same read-out and setting: under `Nc1ccccc1Oc1ccc(-c2ccnc(Nc3cccc(S(N)(=O)=O)c3)n2)cc1` stands 1600 nM; under `NC(=O)c1ccc(Nc2nccc(-c3ccc(Oc4ccccc4N)cc3)n2)cc1`, 14200 nM.
Compound `N#Cc1ccc(-c2ccnc(Nc3ccc(S(N)(=O)=O)cc3)n2)cc1` came in with a logD in series [3] of 3.81. The compound also came in with a 50% inhibitory concentration (IC50) in series [2] of 58 nM.
Regarding `NS(=O)(=O)c1ccc(Nc2nccc(-c3ccc(Cl)cc3)n2)cc1`, in series [2], the IC50 was 19 nM. That is a double-digit nanomolar value.
In the case of `CCOC(=O)Nc1ccc(Nc2nccc(-c3ccc(Oc4ccccc4[N+](=O)[O-])cc3)n2)cc1`, the IC50 in series [2] is over 20000 nM.
`CC(=O)c1ccc(Nc2nccc(-c3ccc(Oc4ccccc4N)cc3)n2)cc1` showed an IC50 in series [2] of 8100 nM.
On the same count and under the same terms, under `CC(C)(C)OC(=O)NCCOc1ccc(-c2ccnc(Nc3ccc(S(N)(=O)=O)cc3)n2)cc1` stands 138 nM; under `N#Cc1ccc(Nc2nccc(-c3ccc(Oc4ccccc4N)cc3)n2)cc1`, 6200 nM.
Still for that read-out and setting: to `CC(=O)Nc1ccc(Nc2nccc(-c3ccc(Oc4ccccc4N)cc3)n2)cc1` belongs 4200 nM.
`Nc1ccc(-c2ccnc(Nc3ccc(S(=O)(=O)NCCO)cc3)n2)cc1` showed a log distribution coefficient (logD) in series [3] of 0.58. Besides, the inhibition result with RAW264.7 [1] is “Active”. The compound further displayed an IC50 in series [2] of 53 nM.
With `N#Cc1cccc(-c2ccnc(Nc3ccc(S(=O)(=O)NCCO)cc3)n2)c1`, in [3], the logD came to 1.49. For the same compound, the inhibition result in the series with RAW264.7 [1] was “Active”. In addition, half-maximal inhibition in series [2] (IC50) was put at 190 nM.

A word on the IC50: it is the concentration that inhibits the measured activity by half. Higher therefore signals weaker potency in that assay. Usually logD stands for the decadic logarithm of the distribution of all forms, ionised or not, between an organic phase and buffer at a given pH. A higher logD goes with higher lipophilicity.
